# Screening data (PubChem)
# In the library only some 2.3% were active in any assay of this set; here they are far more common.
# STAT3 act: activators of IL-6 induced STAT3 signaling; U3A cells, IL-6 STAT3-luciferase reporter, luminescence; 100% = signal with IL-6 EC80 alone; activation (% of control), % at 5.6 µM; actives 0.91% (n = 190,000); AID 871;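 active = activation above the screen-wide mean of compound activation plus 3 SD, cut at about 130% in these data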;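 note: 0% = background luminescence of wells with medium and substrate only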
#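 Material: STAT1-lacking human U3A cells, STAT3 luciferase reporter | Benchmarks: IL-6-only wells as 100% reference | Probe or stimulus: IL-6 (33 ng/mL) | Timing: Compound 1 h, then IL-6 6 h at 37 °C | Detection: Luminescence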
# STAT1 blocker: inhibitors of IFN-gamma induced STAT1 signaling | NIH 3T3 STAT1-luciferase reporter, luminescence | inhibition, % at 5.5 µM | actives 0.35% (n = 200,000) | AID 920;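 active = inhibition above a set limit, the mean inhibition across all tested compounds plus 3 SD, cut at about 34% in these data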;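 note: 0% = IFN-gamma with DMSO and 100% = IFN-gamma with 300 µM nifuroxazide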
# HSP90 refold inh: inhibitors of HSP90 luciferase refolding in rabbit reticulocyte lysate; AID 1789; inhibition, % at 5.6 µM; luciferase refolding luminescence, 3 h; actives 0.91% (n = 290,000);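 active = inhibition above the screen-wide mean plus 3 SD, computed separately per campaign, cut at about 16% in these data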;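 note: 0% = DMSO wells and 100% = 60 µM geldanamycin wells; inhibitors lower the luminescence because luciferase stays unfolded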
# C8 TRAIL sens: caspase-8 TRAIL sensitization; actives 1% (n = 360,000); NB7+C8 cells + TRAIL, ATPlite viability luminescence; inhibition (viability loss, TRAIL sensitization), % at 10 µM;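 active = compounds causing at least 50% loss of cell viability in the single-dose screen, relative to plate controls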
# STAT3 blocker: reduces IL-6 driven STAT3 reporter signal. U3A cells, IL-6 STAT3-luciferase reporter, luminescence; host cell line lacks STAT1. inhibition, % at 5.5 µM. actives 0.89% (n = 190,000);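 active = inhibition above the mean inhibition across all screened compounds plus 3 SD, cut at about 44% in these data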;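 note: 0% = DMSO only wells and 100% = 100 µM nifuroxazide control wells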
# PPC-1+TRAIL kill: PPC-1 cancer cell killing with TRAIL present; PPC-1 cells + TRAIL, ATPLite viability luminescence; cell killing (% activity), % at 4 µM or 5 µM; actives 0.41% (n = 220,000);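 active = cell killing above 50% in the first pass at 4 µM, then a duplicate retest at 5 µM averaging 50% or more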;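 note: plate controls were cells with TRAIL plus DMSO for no effect and medium-only wells lacking cells for full effect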
# Active calls of the source: *; . = no result shown.
SMILES,STAT3 act,STAT1 blocker,HSP90 refold inh,C8 TRAIL sens,STAT3 blocker,PPC-1+TRAIL kill
Cc1cc(N2CCN(C)CC2)nc2ccc(NC(=S)N3CCN(c4cccc(Cl)c4)CC3)cc12,99,-3,3,23,1,7
CC1(C)Cc2ccccc2-c2nnnn21,106,0,8,-3,-4,14
O=C(Cn1nc(C(=O)O)c2ccccc2c1=O)Nc1ccc(Br)cc1,.,.,-1,-22,.,.
N/C(=N\OC(=O)c1ccccc1)C(Cc1ccccc1)C(=O)NOC(=O)c1ccccc1 (stereo not given),.,.,.,89*,.,.
COc1ccc(NC(=O)c2cccc(N3C(=O)c4ccc(C(=O)Nc5ccc(OC)c(O)c5)cc4C3=O)c2)cc1O,.,.,-3,58*,.,.
CCC(C)NC(=O)c1ccc2c(Cl)c3c(nc2c1)CCC3 (stereo not given),.,.,-1,41,.,18
N#CC(C#N)=C(Nc1ccc(F)cc1)SCc1cccc(F)c1,52,49*,3,46,59*,24
COc1cc(OC)nc(Nc2nc(C(N)Cc3ccc(C(F)(F)F)cc3)cs2)n1 (stereo not given),.,.,.,80*,.,.
CC1(C)Cc2c(sc(NC(=O)COc3cccc4ccccc34)c2C#N)C(C)(C)N1,.,.,4,85*,.,4
CCN(CC)C(=O)COc1ccc2c(c1)C(=O)CC(C)(C)O2,107,-11,0,-7,1,15
O=C(Nc1cccnc1)c1ccc(-c2ccccc2)cc1,85,-13,-5,35,24,41
COc1cc(SC)ccc1C(=O)NNC(=O)c1cc(C)oc1C,.,.,.,69*,.,.
CCCC(C)C(=O)Nc1nc(C)c(-c2csc(Nc3cc(Cl)ccc3C)n2)s1 (stereo not given),107,1,0,-10,-1,17
O=C(Nc1nc2ccc(Br)cc2s1)c1ccco1,.,.,3,35,.,.
Cc1ccc2nc(-c3ccc(O)cc3)oc2c1,.,.,5,79*,.,.
CCOC(=O)NC(C(Cl)(Cl)Cl)S(=O)(=O)c1ccccc1 (stereo not given),.,.,3,5,.,13
C#CCOCCOCCOCCNc1nc(N2CCN(C(=O)CCCCCCCCCCNC(=O)[C@H](CCCCN)n3cc(C[C@@H](C)CC)nn3)CC2)nc(N2CCN(C(=O)CCCCCCCCCCNC(=O)[C@H](CCCN=C(N)N)n3cc(C[C@@H](C)CC)nn3)CC2)n1,.,.,.,94*,.,.
CCOC(=O)CSc1ccc2nnc(-c3cccs3)n2n1,103,6,-1,-4,2,.
COn1c(SCc2ccc(C)cc2C)nc2ccccc2c1=O,85,-4,1,58*,22,-13
Cc1ccc(-c2ccccc2NC(=O)CCl)o1,100,5,1,48*,3,0
COc1ccc2nc(C)cc(Nc3ccc(N4CCN(C)CC4)cc3)c2c1,.,.,-5,49*,.,.
COc1cccc(C(C[N+](=O)[O-])c2c(C)[nH]n(-c3ccccc3)c2=O)c1 (stereo not given),.,.,42*,-6,.,.
CCCCCC(=O)N/N=C/c1ccc([N+](=O)[O-])o1,92,7,1,12,16,.
C/C(=N\NC(=O)c1ccccn1)c1ccc(Cl)cc1,.,.,12,61*,.,27
O=c1cc(CN2CCN(c3ccc(F)cc3)CC2)c2cc3c(cc2o1)CCCC3,104,-4,0,7,-1,15
SMILES,STAT3 act,STAT1 blocker,HSP90 refold inh,C8 TRAIL sens,STAT3 blocker,PPC-1+TRAIL kill
O=C(/C=C/c1cccc(Cl)c1)c1ccc([N+](=O)[O-])o1,.,.,.,68*,.,.
Cc1cc(=O)cc(C)n1-c1ccc(O)cc1,86,-3,0,-3,24,-1
CCOC(=O)c1sc(NC(=O)c2c(OC)cccc2OC)nc1C,88,0,0,2,15,8
COc1cc(SC#N)ccc1N=Cc1c(C)[nH]n(-c2cccc3ccccc23)c1=O,101,-3,16*,.,10,31
COc1ccc(Br)cc1C(=O)Nc1ccc(Cc2ccncc2)cc1,126,18,-1,8,-27,7
CCOC(=O)N1CCN(C(=O)c2ccc3c(=O)n(-c4ccc(OC)cc4)c(=S)[nH]c3c2)CC1,99,10,3,5,8,-37
CC(CNC(=O)CCc1nnc2ccc(N3CCC4(CC3)OCCO4)nn12)c1ccccc1 (stereo not given),.,.,1,3,.,.
CCN1CCN(c2ccc(S(=O)(=O)N3CCCCC3)cc2NC(=O)c2ccc([N+](=O)[O-])s2)CC1,.,.,.,53*,.,.
COc1ccc(C(=O)Oc2cc(N)n(S(=O)(=O)c3ccc(C)cc3)n2)cc1,.,.,4,0,.,.
NC(Cc1ccc(C(F)(F)F)cc1)c1csc(NC(=O)Nc2ccccc2Cc2ccccc2)n1 (stereo not given),.,.,.,79*,.,.
Cc1cc(Br)ccc1SCC(=O)OC/C(O)=C(\C#N)c1nc2ccccc2[nH]1,.,.,0,10,.,18
c1ccc(N2CCN(c3nc4cc5c(cc4s3)OCCO5)CC2)cc1,81,-64,-2,7,24,3
Cc1ccc2nc(-c3ccc(NC(=S)NC(=O)CC(C)C)cc3)sc2c1,107,-15,-9,9,-5,-14
Cc1c(NC(=O)c2c(F)cccc2F)c(=O)n(-c2ccccc2)n1C,96,8,3,3,9,-3
Cc1cc(-c2nnc(CSc3nnc(NC(=O)c4ccc(C(C)(C)C)cc4)s3)o2)ccc1[N+](=O)[O-],.,.,-5,51*,.,38
Cc1cc(C2=NNC(=NC3CC3)SC2)c(C)n1-c1ccccc1,12,91*,13,79*,105*,6
C/C=C/c1ccc(OCC(O)CN(C)Cc2ccc(SC)cc2)c(OC)c1 (stereo not given),.,.,2,-2,.,.
Cc1ccc(C2=NNC(=Nc3ccc(F)cc3)SC2)cc1,106,-7,2,15,-3,12
Cn1c(=O)cc(N)n(Cc2ccccc2)c1=O,101,-1,0,-6,-4,-4
c1ccc(OCc2nc3ccccc3[nH]2)cc1,94,-31,-1,14,11,24
CCCCCCCN(C(=O)CCl)c1ccccc1C,104,3,4,88*,-10,18
CCn1c2ccccc2nc2cc3c(cc21)c(Cl)c(=O)c1ccccc13,.,.,.,79*,.,.
CCOC(=O)C1=C(C)OC(=Cc2ccc(OC)cc2)C1=O,.,.,.,70*,.,.
O=S(=O)(N=C1C=CC(=NS(=O)(=O)c2ccccc2)c2ccccc21)c1ccccc1,.,.,.,-2,.,.
CN(C)c1ccc(S(=O)(=O)NCC(=O)OCC(=O)c2ccc[nH]2)cc1[N+](=O)[O-],.,.,.,4,.,.
Cc1ccc(NC(=O)NCCc2ccc(S(N)(=O)=O)cc2)cc1,96,1,0,6,10,1
O=C(CCl)Nc1ccc(-c2ccccc2)cc1,78,33,4,57*,31,26
COc1cccc(NC(=O)[C@@H](NC(=O)N2CCn3c2nc2ccccc23)C(C)C)c1,.,.,2,-6,.,.
CCCCCN(C(=O)CSc1n[nH]c(-c2ccc(C)cc2)n1)c1c(N)n(CCCC)c(=O)[nH]c1=O,.,.,.,55*,.,.
CCCc1nnc(NC(=O)c2cccc(OC)c2)s1,90,-37,-3,-10,12,1
